Measurements as given in paper PMC8650835 (International Journal of Nanomedicine, 2021).
≈ marks a conversion by molar mass, not a printed value.

What was measured:
[1] = Aqueous solubility in PBS; assay type: physicochemical; conditions: pH = 7.4
[2] = in PBS; cited from earlier work
[3] = free CPT; cited from earlier work
[4] = In vivo safety: body weight, H&E histology, blood biochemistry; parameters: species or system BALB/c nude mice; conditions: 10 mg·kg^−1 i.v.
Outline: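 MCF-7 xenografts in BALB/c nude mice: 1×10^6 cells s.c. (alar region), randomised at 100–200 mm3 (n = 6/group). Untreated normal group also included. Body weight recorded every 2 days for 16 days. Day 16: serum ALT, AST, BUN, CRE measured; organs formalin-fixed, paraffin-embedded and H&E-stained.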

| Compound | aqueous solubility [1] | CPT lactone form remained at equilibrium [2] | half-life of lactone ring hydrolysis [2] | blood circulation half-life (t1/2) [3] | body weights compared to PBS ([4]; MCF-7 tumor-bearing nude mice, p < 0.05) | creatinine (CRE) level compared with the normal group ([4]; day 16, p < 0.001, n = 6) | blood urea nitrogen (BUN) level compared with the normal group ([4]; day 16, p < 0.05, n = 6) | H&E staining of kidney ([4]; characteristic of acute kidney injury) |
| --- | --- | --- | --- | --- | --- | --- | --- | --- |
| CC[C@@]1(O)C(=O)OCc2c1cc1n(c2=O)Cc2cc3ccccc3nc2-1 [CPT, camptothecin] | 3 µg/mL (≈ 8.61 µM) | 17% | 24 min | 9.9 ± 8.04 min | – | – | – | – |
| CCc1c2c(nc3ccc(OC(=O)N4CCC(N5CCCCC5)CC4)cc13)-c1cc3c(c(=O)n1C2)COC(=O)[C@]3(O)CC [IR, irinotecan] | – | – | – | – | reduced observably | increased obviously | increased obviously | obvious interstitial inflammatory cell infiltration |
